In paper PMC4806784 (Investigational new drugs, 2015):
Where two headings read alike, the source gives them in different places.

Legend:
[1] = assay type: in vivo, human; conditions: human, plasma, oral; for AUC(0-t): AUC0-12h; for concentration at 12 h: C12h
How it was run: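 Test compound was given as oral capsules with […] water after a 2-h fast, BID Q12hr, 3–6 patients per dose level. Docetaxel 60 mg/m2 was a 1-h IV infusion 2 h beforehand. […] was sampled on Cycle 1 Day 1 (predose, 0.5–24 h after dose 1) and Day 2 (predose, 0.5–44 h after dose 4). Analysis was non-compartmental, with AUC by linear-up/log-down trapezoidal method and Cmax/Tmax by inspection.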

[2] = test system: advanced and/or refractory solid tumors; assay: Tumor response; assay type: in vivo, human
[3] = test system: AURKA, AURKB, BIRC5, PRC1, TACC3, DLGAP5 [DLG7], and NDC80 [KNTC2]; assay: Gene expression PD biomarkers by quantitative RT-PCR on hair follicle RNA; assay type: in vivo, human; conditions: Panel 1 (MT), p < 0.05 unadjusted
AK-A = conditions: adenosine triphosphate-competitive inhibitor; cited from earlier work
HeLaS3 cells = conditions: cited from earlier work
[4] = 1200 mg/day, Panel 1 (MT), Dose 1
[5] = 1200 mg/day, Panel 1 (MT), Dose 4
[6] = 1500 mg/day, Panel 1 (MT), Dose 1
[7] = 1500 mg/day, Panel 1 (MT), Dose 4
[8] = 1800 mg/day, Panel 1 (MT), Dose 1
[9] = 1800 mg/day, Panel 1 (MT), Dose 4
[10] = Panel 2: (N = 17) MK-5108 CT with docetaxel

O=C(O)[C@]1(Cc2cccc(Nc3nccs3)n2)CC[C@@H](Oc2cccc(Cl)c2F)CC1 [MK-5108]
Cmax ([1]; 800 mg/day, Panel 1 (MT), Dose 4): 20 ± 11 µM
Tmax ([1]; 800 mg/day, Tmax, Panel 1 (MT), Dose 1, median (range)): 1 h
Tmax ([1]; 800 mg/day, Tmax, Panel 1 (MT), Dose 4, median (range)): 1 h
half-life ([1]; 800 mg/day, t1/2, 800 mg/day, Panel 1 (MT), Dose 4): 11.1 ± 1.1 h
AUC(0-t) [1, 4]: 96.6 ± 45.6 µM·h
AUC(0-t) [1, 5]: 116 ± 61.4 µM·h
concentration at 12 h [1, 4]: 2.12 ± 2.09 µM
concentration at 12 h [1, 5]: 3.31 ± 0.53 µM
Cmax [1, 4]: 22.3 ± 12.7 µM
Cmax [1, 5]: 25 ± 9.4 µM
Tmax ([1]; 1200 mg/day, Tmax, Panel 1 (MT), Dose 1, median (range)): 2 h
Tmax ([1]; 1200 mg/day, Tmax, Panel 1 (MT), Dose 4, median (range)): 3 h
half-life ([1]; 1200 mg/day, t1/2, 1200 mg/day, Panel 1 (MT), Dose 4): 8.3 ± 3.3 h
AUC(0-t) [1, 6]: 83.2 ± 50.8 µM·h
AUC(0-t) [1, 7]: 131 ± 53.2 µM·h
concentration at 12 h [1, 6]: 1.04 ± 0.4 µM
concentration at 12 h [1, 7]: 2.8 ± 1.26 µM
Cmax [1, 6]: 20.8 ± 10.6 µM
Cmax [1, 7]: 28.9 ± 13.6 µM
Tmax ([1]; 1500 mg/day, Tmax, Panel 1 (MT), Dose 1, median (range)): 2 h
Tmax ([1]; 1500 mg/day, Tmax, Panel 1 (MT), Dose 4, median (range)): 2 h
half-life ([1]; 1500 mg/day, t1/2, 1500 mg/day, Panel 1 (MT), Dose 4): 11.4 ± 2 h
AUC(0-t) [1, 8]: 101 ± 39.3 µM·h
AUC(0-t) [1, 9]: 234 ± 62.7 µM·h
concentration at 12 h [1, 8]: 4.78 ± 4.64 µM
concentration at 12 h [1, 9]: 6.85 ± 3.96 µM
Cmax [1, 8]: 24.8 ± 9.6 µM
Cmax [1, 9]: 50.2 ± 11.4 µM
Tmax ([1]; 1800 mg/day, Tmax, Panel 1 (MT), Dose 1, median (range)): 2 h
Tmax ([1]; 1800 mg/day, Tmax, Panel 1 (MT), Dose 4, median (range)): 3 h
half-life ([1]; 1800 mg/day, t1/2, 1800 mg/day, Panel 1 (MT), Dose 4): 6.6 ± 0.6 h
Tmax ([1]; Median Tmax, following the first dose, across dose levels): 1 to 4 h
Tmax ([1]; Median Tmax, following the fourth dose, across dose levels): 1 to 6 h
half-life ([1]; mean t1/2, range across dose levels, across both panels): 6.6 to 13.5 h
half-life ([1]; t1/2 range (variable), following Dose 4): 5 to 29 h
Partial Response ([2]; MK-5108 225 Q12hr (450 mg/day) CT, 1 patient): 5.9%
stable disease ([2]; MK-5108 CT, 7 patients): 41.2%
Progressive Disease ([2]; MK-5108 MT, 8 patients): 44.4%
stable disease ([2]; MK-5108 MT, 9 patients): 50%
best response: stable disease (patients/evaluable) ([2]; Panel 1 (MT)): 9/17
median duration of stable disease ([2]; Panel 1 (MT)): 88 days
Partial Response ([2]; Panel 1: (N = 18) MK-5108 MT): 0 (0.0) n (%)
Progressive Disease ([2]; Panel 1: (N = 18) MK-5108 MT): 8 (44.4) n (%)
Tumor response category: Discontinued due to AE ([2]; Panel 1: (N = 18) MK-5108 MT): 1 (5.6) n (%)
stable disease ([2]; Panel 1: (N = 18) MK-5108 MT): 9 (50.0) n (%)
best response: SD (patients/evaluable) ([2]; Panel2 (CT)): 7/16
median duration of stable disease ([2]; Panel2 (CT)): 48 days
best response: PR (patients/evaluable) ([2]; Panel2 (CT), 450 mg/day): 1/16
Partial Response [2, 10]: 1 (5.9) n (%)
Progressive Disease [2, 10]: 8 (47.1) n (%)
Tumor response category: Discontinued due to AE [2, 10]: 1 (5.9) n (%)
stable disease [2, 10]: 7 (41.2) n (%)
complete responses ([2]; either of the treatment panels): no complete responses
genes (of seven) with significant dose-related changes in the expected direction [3]: 5 genes
IC50 (AK-A): 0.064 nM
apoptosis in combination with docetaxel (HeLaS3 cells): robustly potentiated apoptosis
